Measured values gathered from unrelated publications.
Target: Serine/threonine-protein kinase Sgk1 (SGK1, Homo sapiens, UniProt O00141)
One construct used (O00141 1-431): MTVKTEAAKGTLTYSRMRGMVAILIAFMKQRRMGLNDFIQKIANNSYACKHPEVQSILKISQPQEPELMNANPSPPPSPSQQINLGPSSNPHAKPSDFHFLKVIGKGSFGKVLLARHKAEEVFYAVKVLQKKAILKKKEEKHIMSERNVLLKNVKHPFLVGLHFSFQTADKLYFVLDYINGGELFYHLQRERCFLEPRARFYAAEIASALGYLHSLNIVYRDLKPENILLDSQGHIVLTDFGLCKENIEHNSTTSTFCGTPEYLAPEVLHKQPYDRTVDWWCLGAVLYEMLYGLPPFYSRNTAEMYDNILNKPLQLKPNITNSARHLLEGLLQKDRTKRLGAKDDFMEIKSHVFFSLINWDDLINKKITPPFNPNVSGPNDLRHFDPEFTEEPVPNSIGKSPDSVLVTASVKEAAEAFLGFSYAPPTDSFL

| Compound | observed | method | concentration | remaining binding [%] |
| --- | --- | --- | --- | --- |
| CN(c1nccc(-c2cnn3ncccc23)n1)C1CC1 | binding |  | 1 µM | 100 |
| Cc1cnc(Nc2ccc(C(=O)N3CCC(N4CCCC4)CC3)cc2)nc1-c1cc2ccccc2s1 | binding | competition with immobilised ligand | 1 µM | 0.2 |
| Nc1ncc2c(n1)-c1c([nH]c3ccc(C#CC4CC4)cc13)CCCC2 | binding | competition with immobilised ligand | 1 µM | 88 |
| CC(=O)Nc1c(C(C)=O)c(=O)n(C)c2nc(-c3ccc(Cl)cc3Cl)c(-c3ccc(Cl)cc3)cc12 | cell-free assay | competition with immobilised ligand | 1 µM | 100 |
| CN(C)c1nccc(-c2cnc3ncccn23)n1 | binding |  | 1 µM | 79 |
| CN(C)CC#Cc1ccc(OCCCc2sc(N3CCc4cccc(C(=O)Nc5nc6ccccc6s5)c4C3)nc2C(=O)O)c(F)c1 | cell-free assay | competition with immobilised ligand | 1 µM | 100 |
| C[C@@H]1CCN(c2nccc(-c3cnn4ncccc34)n2)C1 | binding |  | 1 µM | 58 |
| CNCc1ccccc1-c1csc([C@H](C)Nc2nc(C)nc3cc(OC)c(OC)cc23)c1 | cell-free assay | competition with immobilised ligand | 1 µM | 91 |
| N[C@H]1CCN(c2nccc(-c3cnn4ncccc34)n2)C1 | binding |  | 1 µM | 91 |
| O=C(c1ccc(Nc2ncc(Cl)c(-c3ccc(Cl)s3)n2)cc1)N1CCC(N2CCCC2)CC1 | binding | competition with immobilised ligand | 1 µM | 0.1 |
| CC(=O)N1CCC(c2ccc(C(=O)NC3=NCCN3)cc2C(F)(F)F)CC1 | cell-free assay | competition with immobilised ligand | 1 µM | 100 |
| COc1cnc(Nc2cccc(S(N)(=O)=O)c2)nc1N1CCN(c2ccccc2)C(=O)C1 | binding | competition with immobilised ligand | 1 µM | 94 |
| CN(CCCC(F)(F)F)c1nccc(-c2cnn3ncccc23)n1 | binding |  | 1 µM | 85 |
| C=CC(=O)N1CCC(C(=O)NCC(=O)N2CCN(c3nc(-c4cnc(N)nc4C(F)F)nc(N4CCOCC4)n3)CC2)CC1 | binding | competition with immobilised ligand | 1 µM | 85 |
| COc1cnc(Nc2cccc(S(N)(=O)=O)c2)nc1N1CCN(c2ccccc2)CC1 | binding | competition with immobilised ligand | 1 µM | 76 |
| CS(=O)(=O)c1cc(C2(NC(=O)c3cncc4c3cnn4-c3ccc(F)cc3)CC2)ccn1 | cell-free assay | competition with immobilised ligand | 1 µM | 97 |
| O=C(NCC1CCOCC1)c1n[nH]cc1NC(=O)c1c(F)cccc1F | binding | competition with immobilised ligand | 1 µM | 89 |
| O=C1NC(c2ccccn2)Sc2ccccc21 (stereo not shown) | cell-free assay | competition with immobilised ligand | 1 µM | 87 |
| COc1ccnn2ncc(-c3ccnc(N(C)C)n3)c12 | binding |  | 1 µM | 80 |
| O=C(NCCCN1CCOCC1)c1ccc(Nc2nccc(-c3cc4ccccc4s3)n2)cc1 | binding | competition with immobilised ligand | 1 µM | 8 |
| CN(C)C(=O)Cn1cc(-c2nc([C@@](C)(c3ccc(-c4cnc(N)nc4)cc3)C3CC3)no2)cn1 | cell-free assay | competition with immobilised ligand | 1 µM | 91 |
| c1cncc(-c2cccc(Nc3nccc(NC4CCCCC4)n3)c2)c1 | binding | competition with immobilised ligand | 10 µM | 92 |
